Here are results for five molecules from article PMC6045484 (ACS Omega, 2018).

The structures appear in SMILES notation. In brackets after ≈: the same amount, converted by molar mass. Entries after “also recorded” stand apart in the source; their conditions may differ.

For series [1], the system named is C. albicans ATCC90028. The series is described as follows: in vitro antifungal activity. The format is cell-based, Candida albicans. The note with it: Candida albicans; for IC50: ATCC90028, read-out: C. albicans IC50; for MFC: ATCC90028, read-out: C. albicans MFC; for MIC: ATCC90028, read-out: C. albicans MIC. An outline of the steps: (§1)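 Modified NCCLS broth method in Sabouraud dextrose. Inoculum set by OD630 to 1.5 × 10^3 CFU/mL. Test compound serially diluted in 20% DMSO/saline, duplicate wells, up to 20 μg/mL. Incubated 70–74 h at 35 °C; 530 nm read before and after. IC50 is 50% growth inhibition; MIC is no detectable growth. MFC from clear wells subcultured on agar. Amphotericin B control.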

For series [2], the system named is P. falciparum (D6). The series is described as follows: in vitro antimalarial activity, plasmodial LDH. In kind it is cell-based, Plasmodium falciparum. The note with it: Plasmodium falciparum, D6, 72 h, read-out: P. falciparum (D6) IC50.
In series [3] the test system is M. intracellulare (ATCC23068). The series is described as follows: in vitro antibacterial activity, modified alamarBlue procedure. In kind it is cell-based, Mycobacterium intracellulare. The note with it: Mycobacterium intracellulare; for IC50: ATCC23068, read-out: IC50 (concentration that affords 50% growth inhibition), M. intracellulare; for MBC: ATCC23068, read-out: MBC (minimum bactericidal concentration), M. intracellulare; for MIC: ATCC23068, read-out: MIC, M. intracellulare. In a few lines: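 Modified alamarBlue microplate method. Test compound serially diluted in 20% DMSO/saline, duplicate wells, up to 20 μg/mL. Inoculum 2.0 × 10^6 CFU/mL in Middlebrook 7H9 with OADC, pH 7.3, containing 5% alamarBlue. Incubated 70–74 h at 37 °C, 10% CO2; fluorescence 544ex/590em read before and after. MIC: no blue-to-pink change. MBC by subculturing blue wells on agar. Ciprofloxacin control.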
For orientation: Alamar Blue is a resazurin reagent that responds to reducing activity.

The subject of series [4] is P. falciparum (W2). The series is described as follows: in vitro antimalarial activity, plasmodial LDH. The format is cell-based, Plasmodium falciparum. The note with it: Plasmodium falciparum, W2, 72 h, read-out: P. falciparum (W2) IC50, CQ-resistant W2 strain, 72 h. An outline of the steps: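 P. falciparum-infected erythrocytes (2% parasitemia, 2% hematocrit) in RPMI 1640 with 10% human serum and 60 μg/mL amikacin. Exposed to test compound dilutions for 72 h at 37 °C under 90% N2/5% O2/5% CO2. LDH measured with Malstat reagent (30 min, room temperature), then NBT/PES for 1 h in the dark, stopped with 5% acetic acid, read at 650 nm. IC50 from dose-response curves.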

Series [5] relates to SA (ATCC29213). The series is described as follows: in vitro antibacterial activity. The format is cell-based. The note with it: Staphylococcus aureus; for IC50: ATCC29213, read-out: IC50 (concentration that affords 50% growth inhibition), SA; for MBC: ATCC29213, read-out: MBC (minimum bactericidal concentration), SA; for MIC: ATCC29213, read-out: MIC, SA. An outline of the steps:
(§2)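 Test compound serially diluted in 20% DMSO/saline and plated in duplicate, up to 20 μg/mL. Inoculum in cation-adjusted Mueller–Hinton broth, pH 7.3, set by OD630 to 5 × 10^5 CFU/mL. Incubated 16–20 h at 35 °C; 530 nm read before and after. IC50 is 50% growth inhibition; MIC is no detectable growth. MBC from clear wells subcultured on agar. Ciprofloxacin control.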

Series [6] deals with P. berghei (sensitive strain). The series is described as follows: blood-schizontocidal activity against P. berghei infection in mice. In kind it is in vivo, Plasmodium berghei. Conditions: Swiss mice. An outline of the steps:
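Swiss mice of either sex (about 15–20 g, same age), six per group, inoculated intraperitoneally on day 0 with 1 × 10^7 infected erythrocytes from a donor mouse. Oral test compound at 100, 50, 25 or 10 mg/kg, CQ diphosphate (10 mg/kg/day × 4) or vehicle started 4 h later, on D0 to D+3. Giemsa tail-blood smears on D+4 and D+7. Curative: parasites eliminated, no relapse, all mice surviving to D+60.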

The test system of series [7] is A. fumigatus ATCC 90906. The series is described as follows: in vitro antifungal activity. In kind it is cell-based, Aspergillus fumigatus. Conditions: Aspergillus fumigatus; for IC50: ATCC90906, read-out: A. fumigatus IC50; for MFC: ATCC90906, read-out: A. fumigatus MFC; for MIC: ATCC90906, read-out: A. fumigatus MIC. In a few lines: as §1
The subject of series [8] is SK-MEL, KB, BT-549, SK-OV-3, VERO and LLC-PK1 cells. In words: cytotoxicity, neutral red uptake assay. In kind it is cell-based, mammalian. Conditions: highest test concentration 4760 ng/mL. An outline of the steps:
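Cells seeded at 25 000/well and allowed 24 h to reach confluence. Test compound was then added and incubated 48 h. Viable cells were counted by a modified neutral red uptake method. The panel was four human cancer lines and two noncancerous mammalian kidney lines. Doxorubicin served as positive control and DMSO as negative control.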

For series [9], the system named is C. neoformans ATCC90113. In words: in vitro antifungal activity. The format is cell-based, Cryptococcus neoformans. The note with it: Cryptococcus neoformans; for IC50: ATCC90113, read-out: C. neoformans IC50; for MFC: ATCC90113, read-out: C. neoformans MFC; for MIC: ATCC90113, read-out: C. neoformans MIC. An outline of the steps: as §1
Series [10] deals with MRSA (ATCC33591). The series is described as follows: in vitro antibacterial activity. The format is cell-based, methicillin-resistant Staphylococcus aureus. The note with it: Staphylococcus aureus, ATCC33591|MRSA, read-out: MIC, MRSA. An outline of the steps:
as §2

Series [11] relates to L. donovani promastigotes. The series is described as follows: in vitro antileishmanial activity, alamarBlue assay. In kind it is cell-based, Leishmania donovani. Conditions: Leishmania donovani, 48 h; for IC50: read-out: L. donovani IC50, promastigotes, 48 h; for IC90: read-out: L. donovani IC90, promastigotes, 48 h.

Turning to `CCCCCOc1c(OC)cc(NC(C)CCCNC(=O)C(N)CCCCN)c2nc(C(C)(C)C)ccc12` (stereo not drawn) [compound 92, 2,6-Diamino-N-(4-(2-tert-butyl-6-methoxy-5-(pentyloxy)quinolin-8-ylamino)-pentyl)hexanamide], the IC50 was more than 20 µg/mL in [1]; 0.11 µg/mL (≈ 0.208 µM) in series [2]; more than 20 µg/mL in series [3]; 0.052 µg/mL (≈ 0.0982 µM) in series [4]; more than 20 µg/mL in series [5]; more than 20 µg/mL in series [7]. The IC50 in series [9] was 10.9 µg/mL (≈ 20.5 µM). Besides, the MFC in series [1], in [7] and in series [9] was more than 20 µg/mL throughout. In addition, the MIC in [1], in [3], in [5], in [7], in series [9] and in [10] was more than 20 µg/mL each time. The MBC in series [3] and in series [5] was more than 20 µg/mL each time. For the same molecule, the “P. berghei blood-schizontocidal activity (mice cured/treated)” value in series [6] (25 mg/kg/day × 4, oral) is “inactive (0/6)”; in series [6] (50 mg/kg/day × 4, oral) it was “suppressive activity; also recorded: active (4/6)”; in [6] (100 mg/kg/day × 4, oral), 100% cure and curative (6/6). In addition, the “cytotoxicity CTX” value in series [8] is “NC (NC, not cytotoxic up to 4760 ng/mL (4.76 μg/mL))”.

Regarding `CCCCCCOc1c(OC)cc(NC(C)CCCNC(=O)C(N)CCCCN)c2nc(C(C)(C)C)ccc12` (stereo not drawn) [compound 99, 2,6-Diamino-N-(4-(2-tert-butyl-5-(hexyloxy)-6-methoxyquinolin-8-ylamino)-pentyl)hexanamide], the IC50 in series [1] was more than 20 µg/mL; in series [2], 0.09 µg/mL (≈ 0.166 µM); in series [3], more than 20 µg/mL; in [4], 0.036 µg/mL (≈ 0.0662 µM); in series [5], more than 20 µg/mL; in series [7] it was more than 20 µg/mL. Besides, in series [9], the IC50 came out at 18.6 µg/mL (≈ 34.3 µM). The MFC in series [1], in series [7] and in [9] was more than 20 µg/mL throughout. Besides, the MIC in series [1], in [3], in [5], in series [7], in series [9] and in [10] was more than 20 µg/mL throughout. The MBC in series [3] and in series [5] was more than 20 µg/mL each time. Further, the “P. berghei blood-schizontocidal activity (mice cured/treated)” value in series [6] (25 mg/kg/day × 4, oral) is “inactive (0/6)”; in series [6] (50 mg/kg/day × 4, oral), “suppressive activity; also recorded: active (3/6)”; in series [6] (100 mg/kg/day × 4, oral) it was 100% cure and curative (6/6). Moreover, the “cytotoxicity CTX” value in series [8] is recorded as “NC (NC, not cytotoxic up to 4760 ng/mL (4.76 μg/mL))”.

Consider `CCCCCCCOc1c(OC)cc(NC(C)CCCNC(=O)C(N)CCCNC(=N)N)c2nc(C(C)(C)C)ccc12` (stereo not drawn) [compound 111, 2-Amino-N-(4-(2-tert-butyl-5-(heptyloxy)-6-methoxyquinolin-8-ylamino)pentyl)-5-guanidinopentanamide], for which the IC50 was more than 20 µg/mL in series [1]; 0.39 µg/mL (≈ 0.666 µM) in series [2]; more than 20 µg/mL in series [3]; 0.24 µg/mL (≈ 0.41 µM) in series [4]; more than 20 µg/mL in [5]; more than 20 µg/mL in series [7]. For the same molecule, the IC50 in [9] turned out to be 13.2 µg/mL (≈ 22.6 µM). The MFC in series [1], in series [7] and in series [9] was more than 20 µg/mL in each case. Besides, the MIC in series [1], in series [3], in series [5], in series [7], in series [9] and in series [10] was more than 20 µg/mL each time. For the same molecule, the MBC in series [3] and in [5] was more than 20 µg/mL throughout. Moreover, the “P. berghei blood-schizontocidal activity (mice cured/treated)” value was “inactive (0/6)” in series [6] (25 mg/kg/day × 4, oral); 100% cure and curative (6/6) in series [6] (50 mg/kg/day × 4, oral); 100% cure and curative (6/6) in series [6] (100 mg/kg/day × 4, oral). Further, the “cytotoxicity CTX” value in series [8] is “NC (NC, not cytotoxic up to 4760 ng/mL (4.76 μg/mL))”.

As for `CCCCCCCCOc1c(OC)cc(NC(C)CCCNC(=O)C(N)Cc2cc3ccccc3[nH]2)c2nc(C(C)(C)C)ccc12` (stereo not drawn) [compound 122, 2-Amino-N-(4-(2-tert-butyl-6-methoxy-5-(octyloxy)quinolin-8-ylamino)pentyl)-3-(1H-indol-2-yl)propanamide], the IC50 was more than 20 µg/mL in series [1]; more than 4.76 µg/mL in series [2]; more than 20 µg/mL in [3]; 9.32 µg/mL (≈ 14.8 µM) in [11]; more than 4.76 µg/mL in series [4]; 12 µg/mL (≈ 19 µM) in series [5]. Further, the IC50 was more than 20 µg/mL in series [7] and 6.8 µg/mL (≈ 10.8 µM) in series [9]. The MFC in series [1], in [7] and in series [9] was more than 20 µg/mL throughout. In addition, the MIC is more than 20 µg/mL in series [1]; more than 20 µg/mL in [3]; 20 µg/mL (≈ 31.8 µM) in series [5]; more than 20 µg/mL in series [7]; 20 µg/mL (≈ 31.8 µM) in [9]; 20 µg/mL (≈ 31.8 µM) in [10]. The MBC in [3] and in [5] was more than 20 µg/mL throughout. Besides, the IC90 in [11] stood at 25.7 µg/mL (≈ 40.8 µM). In [8], the “cytotoxicity CTX” value is reported as “NC (NC, not cytotoxic up to 4760 ng/mL (4.76 μg/mL))”.

As to `CCCCCCCCOc1c(OC)cc(NC(C)CCCNC(=O)C2CCCN2)c2nc(C(C)(C)C)ccc12` (stereo not drawn) [compound 123, N-(4-(2-tert-Butyl-6-methoxy-5-(octyloxy)quinolin-8-ylamino)pentyl)pyrrolidine-2-carboxamide], the IC50 in series [1] is more than 20 µg/mL; in series [2], more than 4.76 µg/mL; in series [3], more than 20 µg/mL; in series [11] it was 12.4 µg/mL (≈ 22.9 µM); in [4], more than 4.76 µg/mL; in series [5], 10.4 µg/mL (≈ 19.3 µM). Further, the IC50 in [7] is more than 20 µg/mL; in [9] it was 2.89 µg/mL (≈ 5.34 µM). Moreover, the MFC is more than 20 µg/mL in series [1], more than 20 µg/mL in series [7] and 5 µg/mL (≈ 9.25 µM) in [9]. Further, the MIC in series [1] was more than 20 µg/mL; in series [3], more than 20 µg/mL; in series [5] it was 20 µg/mL (≈ 37 µM); in [7] it was more than 20 µg/mL; in series [9] it was 5 µg/mL (≈ 9.25 µM); in series [10] it was 10 µg/mL (≈ 18.5 µM). For the same molecule, the MBC in series [3] is more than 20 µg/mL; in [5], 20 µg/mL (≈ 37 µM). Moreover, the IC90 in series [11] amounted to 38.4 µg/mL (≈ 71 µM). The “cytotoxicity CTX” value in series [8] is on record as “NC (NC, not cytotoxic up to 4760 ng/mL (4.76 μg/mL))”.

A word on the MFC: it is the smallest concentration meeting the test's criterion for killing the fungus. In general, MIC refers to the smallest concentration in the dilution series that meets the test's criterion for growth inhibition. In general, IC90 refers to the concentration at which the effect reaches the 90% level.
